Test results reported in ChEMBL document CHEMBL5223178, “Macrocyclic Retinoic Acid Receptor-Related Orphan Receptor C2 Inverse Agonists” (ACS Med Chem Lett, 2023).

Key:
[1] = Clearance in human liver microsomes; format: ADME, Microsome; details: read-out: CLH
[2] = Passive apparent permeability in MDCKII-LE cells; format: ADME, cell-based, Canis lupus familiaris; details: dog, MDCK
Outline: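 Passive permeability measured across RRCK (MDCKII-LE) cell monolayers. Values are means of two or more independent assays.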

[3] = Lipophilicity, log D of the compound at pH 7.4 by reverse phase HPLC; format: physicochemical; details: buffer
Outline: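 LogD at pH 7.4 determined by reverse-phase HPLC. Values are means of two or more independent assays.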

[4] = Inhibition of IL-17A production in human Th17 cells incubated for 6 days […]; format: functional, cell-based; details: Th17, 144 h
Outline: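 Inhibition of IL-17A production by human primary Th17 cells. Values are means of two or more independent assays.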

[5] = Inverse agonist activity at 6His-tagged RORC2 LBD (unknown origin) expressed in Escherichia coli assessed as inhibition of biotinylated SRC1-2 derived CPSSHSSLTERHKILHRLLQEGSPS-NH2 containing LXXLL coactivator peptide incubated for 3 hrs by TR-FRET assay; parameters: species or system Homo sapiens
Outline: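 TR-FRET cofactor recruitment measuring displacement of SRC1-2 coactivator peptide binding to histidine-tagged RORC2 ligand-binding domain. Values are means of two or more independent assays.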

[6] = target: Voltage-gated inwardly rectifying potassium channel KCNH2 (Homo sapiens, UniProt Q12809); assay: Displacement of [3H]-dofetilide from human ERG; format: toxicity
Outline: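 Binding assay measuring displacement of [3H]dofetilide. Values are means of two or more independent assays.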

[7] = target: T1, Nuclear receptor ROR-beta (Homo sapiens, UniProt Q92753); assay: Inverse agonist activity at 6His-tagged RORB LBD (unknown origin) expressed in Escherichia coli assessed as inhibition of biotinylated SRC1-2 derived CPSSHSSLTERHKILHRLLQEGSPS-NH2 containing LXXLL coactivator peptide incubated for 3 hrs by TR-FRET assay
T1 sequence (Q92753 whole entry): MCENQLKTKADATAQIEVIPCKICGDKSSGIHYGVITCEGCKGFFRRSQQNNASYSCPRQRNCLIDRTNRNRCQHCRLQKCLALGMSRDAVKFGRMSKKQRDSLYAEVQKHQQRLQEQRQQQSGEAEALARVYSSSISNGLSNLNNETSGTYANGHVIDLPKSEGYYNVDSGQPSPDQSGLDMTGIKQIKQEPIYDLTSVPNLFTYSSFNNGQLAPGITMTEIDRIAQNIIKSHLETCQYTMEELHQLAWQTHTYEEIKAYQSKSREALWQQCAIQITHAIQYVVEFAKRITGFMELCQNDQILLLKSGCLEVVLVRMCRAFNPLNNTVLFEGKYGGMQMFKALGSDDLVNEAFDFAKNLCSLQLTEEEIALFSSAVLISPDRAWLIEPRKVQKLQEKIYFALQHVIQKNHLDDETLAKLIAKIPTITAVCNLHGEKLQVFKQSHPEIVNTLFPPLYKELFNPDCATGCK

PXR (NR1I2) = target: T2, PXR (NR1I2) (Homo sapiens, UniProt O75469); assay: Agonist activity at PXR in human HeLa cells assessed as increase in NR activity at 10 uM relative to control; format: cell-based; details: read-out: Activity
T2 sequence (O75469 whole entry): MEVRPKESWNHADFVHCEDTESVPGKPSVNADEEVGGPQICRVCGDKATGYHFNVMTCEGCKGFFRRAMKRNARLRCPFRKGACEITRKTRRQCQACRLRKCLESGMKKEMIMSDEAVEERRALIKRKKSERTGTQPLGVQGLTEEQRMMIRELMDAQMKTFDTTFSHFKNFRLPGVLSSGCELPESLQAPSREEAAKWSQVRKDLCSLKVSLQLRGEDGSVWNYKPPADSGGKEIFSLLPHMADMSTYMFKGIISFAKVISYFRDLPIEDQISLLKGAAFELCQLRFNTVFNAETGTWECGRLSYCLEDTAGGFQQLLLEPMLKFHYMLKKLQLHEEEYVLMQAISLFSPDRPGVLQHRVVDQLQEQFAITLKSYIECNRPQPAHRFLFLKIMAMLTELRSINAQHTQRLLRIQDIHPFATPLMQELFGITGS
Outline: (§1)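 Multiplexed trans-FACTORIAL profiling: cells transfected with ligand-binding-domain chimeric constructs of 48 nuclear receptors fused to GAL4 DNA. Reporter RNA levels were measured. Compound was tested at 1 and 10 μM. Readout was fold change versus control, with a 20% change as the threshold for antagonist (reduction) or agonist (increase) effect.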

Homo sapiens [8] = assay: Ex vivo drug penetration in human abdominal skin applied topically using flow-through diffusion cell assessed as compound flux through skin measured upto 24 hrs by LC-MS/MS based in vitro skin penetration assay; format: functional; details: Abdomen skin
Outline: (§2)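 Ex vivo human skin dosed topically with a 2.75% (w/w) formulation in 30% ethanol, 30% PEG400, 20% diethylene glycol monoethyl ether and 20% glycerin (w/w). Cumulative amount in receptor solution (ng/cm2) was followed over 24 h. At 24 h, excess surface compound was removed, and epidermis and dermis were separated and homogenized to measure concentration (μg/g). Results are means with SEM.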

Homo sapiens [9] = assay: Ex vivo drug penetration in human abdominal skin applied topically using flow-through diffusion cell assessed as compound concentration in dermis layers measured upto 24 hrs by LC-MS/MS based in vitro skin penetration assay; format: functional, Abdomen skin; outline: as §2
Homo sapiens [10] = assay: Ex vivo drug penetration in human abdominal skin applied topically using flow-through diffusion cell assessed as compound concentration in skin epidermis measured upto 24 hrs by LC-MS/MS based in vitro skin penetration assay; format: functional; details: Abdomen skin; outline: as §2
[11] = target: T3, Nuclear receptor ROR-alpha (Homo sapiens, UniProt P35398); assay: Inverse agonist activity at 6His-tagged RORA LBD (unknown origin) expressed in Escherichia coli assessed as inhibition of biotinylated SRC1-2 derived CPSSHSSLTERHKILHRLLQEGSPS-NH2 containing LXXLL coactivator peptide incubated for 3 hrs by TR-FRET assay
T3 sequence (P35398 whole entry): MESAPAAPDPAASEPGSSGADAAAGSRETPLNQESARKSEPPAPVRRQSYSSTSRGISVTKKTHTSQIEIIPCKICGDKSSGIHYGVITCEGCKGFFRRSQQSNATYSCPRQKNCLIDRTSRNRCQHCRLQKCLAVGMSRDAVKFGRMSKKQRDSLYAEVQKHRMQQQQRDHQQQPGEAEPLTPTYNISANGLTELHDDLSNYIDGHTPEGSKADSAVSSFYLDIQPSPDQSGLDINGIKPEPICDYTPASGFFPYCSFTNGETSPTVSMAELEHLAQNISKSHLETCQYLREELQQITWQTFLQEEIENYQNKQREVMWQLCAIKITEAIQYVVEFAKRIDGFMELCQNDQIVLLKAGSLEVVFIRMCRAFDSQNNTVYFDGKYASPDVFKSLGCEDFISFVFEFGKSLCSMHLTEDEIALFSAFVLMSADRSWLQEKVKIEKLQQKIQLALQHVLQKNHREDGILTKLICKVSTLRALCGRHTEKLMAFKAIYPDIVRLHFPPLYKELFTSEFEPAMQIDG

HeLa = assay: Antagonist activity at RORC2 in human HeLa cells assessed as reduction in NR activity at 1 to 10 uM relative to control; format: cell-based; parameters: scale not given: the % may be the effect or the level left; details: dose 1-10 µM; outline: as §1

Chain of Voltage-gated inwardly rectifying potassium channel KCNH2 (Q12809 whole entry): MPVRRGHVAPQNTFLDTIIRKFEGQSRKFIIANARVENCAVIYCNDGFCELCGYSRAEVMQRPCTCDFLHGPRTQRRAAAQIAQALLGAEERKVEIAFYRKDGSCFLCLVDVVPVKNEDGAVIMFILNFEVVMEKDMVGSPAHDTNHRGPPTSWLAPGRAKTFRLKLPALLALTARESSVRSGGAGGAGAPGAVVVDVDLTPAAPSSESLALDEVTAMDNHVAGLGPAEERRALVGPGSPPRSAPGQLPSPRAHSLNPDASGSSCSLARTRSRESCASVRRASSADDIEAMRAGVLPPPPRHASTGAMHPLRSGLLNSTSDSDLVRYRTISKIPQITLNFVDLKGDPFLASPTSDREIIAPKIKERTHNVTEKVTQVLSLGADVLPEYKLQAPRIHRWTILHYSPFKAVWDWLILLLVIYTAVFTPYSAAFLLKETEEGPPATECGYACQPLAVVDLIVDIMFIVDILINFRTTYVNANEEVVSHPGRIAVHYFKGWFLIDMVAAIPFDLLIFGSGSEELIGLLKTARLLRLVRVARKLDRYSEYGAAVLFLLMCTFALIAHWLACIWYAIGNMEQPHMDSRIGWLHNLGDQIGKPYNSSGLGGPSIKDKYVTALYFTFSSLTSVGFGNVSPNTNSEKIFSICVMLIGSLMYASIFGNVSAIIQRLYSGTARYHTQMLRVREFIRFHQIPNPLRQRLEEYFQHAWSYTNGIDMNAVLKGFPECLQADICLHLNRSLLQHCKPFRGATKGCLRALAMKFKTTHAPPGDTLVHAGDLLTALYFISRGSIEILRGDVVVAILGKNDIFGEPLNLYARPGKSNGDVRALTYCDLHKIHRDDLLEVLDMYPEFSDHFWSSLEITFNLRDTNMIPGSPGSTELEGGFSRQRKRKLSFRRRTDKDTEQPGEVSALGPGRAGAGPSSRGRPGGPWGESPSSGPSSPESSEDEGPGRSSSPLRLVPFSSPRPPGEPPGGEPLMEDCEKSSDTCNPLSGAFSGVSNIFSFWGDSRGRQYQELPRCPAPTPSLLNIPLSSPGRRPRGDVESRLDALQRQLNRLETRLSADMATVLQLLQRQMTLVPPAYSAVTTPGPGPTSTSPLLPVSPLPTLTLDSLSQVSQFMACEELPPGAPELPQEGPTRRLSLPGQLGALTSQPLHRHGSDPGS

Row | Compound | microsomal CLint [1] [µL/min/mg] | Papp [2] [×10⁻⁶ cm/s] | chromatographic logD [3] | IC50 [4] [nM] | IC50 [5] [nM] | Ki [6] [nM] | IC50 [7] [nM] | activity at 10 µM (PXR (NR1I2)) [%] | Drug uptake (Homo sapiens [8]) [ng/cm2/h] | Activity (Homo sapiens [9]) [µg/g] | Drug uptake (Homo sapiens [10]) [µg/g] | IC50 [11] [nM] | Activity (HeLa) [%]
1 | O=C(CC1CC1)N1CCN2Cc3cc(F)cc(c3)NS(=O)(=O)CCCCCC1C2 (stereo not drawn) | 80 | 11.7 | 3.6 | > 10000 | 2400 |  |  |  |  |  |  |  | 
2 | Cc1c2cc(F)cc1NS(=O)(=O)CCCOCC1CN(CCN1C(=O)CC1CC1)C2 (stereo not drawn) | 55 |  | 2.1 | 110 | 120 |  |  |  |  |  |  |  | 
3 | Cc1c2cc(Cl)cc1NS(=O)(=O)CCCCC[C@H]1CN(CCN1C(=O)C(C)C)C2 | 200 | 17 | 4.3 | 2.2 | 2.4 | 11000 |  |  |  |  |  |  | 
4 | Cc1c2cc(F)cc1NS(=O)(=O)CCCCC[C@H]1CN(CCN1C(=O)C(C)C)C2 | 205 | 19 | 3.8 | 87 | 5.2 | 19000 |  |  |  |  |  |  | 
5 | Cc1c(CN2CCN(C(=O)C3CCCC3)[C@@H](C)C2)cc(F)cc1NC(=O)c1cccc(C#N)c1 | 239 | 6.5 | 4.5 | 16 | 5.4 | 3600 |  |  |  |  |  |  | 
6 | Cc1c2cc(F)cc1NS(=O)(=O)CCCCCC1CN(CCN1C(=O)CC1CC1)C2 (stereo not drawn) | 260 | 12.4 | 3.2 | 55 | 69 |  |  |  |  |  |  |  | 
7 | Cc1c2cc(F)cc1NS(=O)(=O)N(C)CCCCC1CN(CCN1C(=O)CC1CC1)C2 (stereo not drawn) | > 320 | 21 | 3.5 | 26 | 14 |  |  |  |  |  |  |  | 
8 | Cc1c2cccc1NS(=O)(=O)CCCCC[C@H]1CN(CCN1C(=O)C(C)C)C2 | 223 | 24 | 3.4 | 28 | 9.3 | 37000 | > 25000 | > 20 | 28.1 | 18.3 | 92.7 | > 25000 | > 20
9 | Cc1c2cc(F)cc1NS(=O)(=O)NCCCCC1CN(CCN1C(=O)CC1CC1)C2 (stereo not drawn) | 160 | 18.4 | 2.9 | 170 | 150 |  |  |  |  |  |  |  | 
10 | Cc1c(CN2CCN(C(=O)CC3CC3)[C@@H](C)C2)cc(F)cc1NS(=O)(=O)c1ccc(F)cc1 | 53 | 4.5 | 4.7 | 141 | 12 | 1800 |  |  |  |  |  |  | 
11 | Cc1c2cc(C#N)cc1NS(=O)(=O)CCCCC[C@H]1CN(CCN1C(=O)C(C)C)C2 | 130 | 22 | 2.9 | 65 | 27 | 17000 |  |  |  |  |  |  | 
12 | Cc1c(CN2CCN(C(=O)C3CCCC3)[C@@H](C)C2)cc(F)cc1NS(=O)(=O)c1ccc(F)cc1 | 68 | 1.3 | 5.3 | 6.5 | 2.1 | 4000 |  |  |  |  |  |  | 
13 | Cc1c2cc(F)cc1NS(=O)(=O)CCCCC1CN(CCN1C(=O)CC1CC1)C2 (stereo not drawn) | 71 | 24.7 | 3.3 | 2600 | 620 |  |  |  |  |  |  |  | 
